Test results taken from ChEMBL document CHEMBL1134768, “Identification of a putative binding site for [2',5'-bis-O-(tert-butyldimethylsilyl)-beta-D-ribofuranosyl]-3'-spiro-5''-(4''-amino-1'',2''-oxathiole-2'',2''-dioxide)thymine (TSAO) derivatives at the p51-p66 interface of HIV-1 reverse transcriptase” (J Med Chem, 2001).

Experiments:
[1] = system: MT4; assay: Inhibitory activity against HIV-2 in MT-4 cell culture.; format: functional, cell-based; settings: Homo sapiens
[2] = system: CCRF-CEM; assay: Inhibitory activity against HIV-1 in CEM cell culture.; format: functional, cell-based; settings: Homo sapiens
How it was run: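 CEM cells at about 200000-300000 cells/mL infected with HIV-1 (IIIB), then added to serial dilutions of compound. After 4 days at 37 °C, syncytium formation was scored by microscopy.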

[3] = system: CCRF-CEM; assay: Inhibitory activity against HIV-2 in CEM cell culture.; format: functional, cell-based; settings: Homo sapiens
[4] = system: MT4; assay: Inhibitory activity against HIV-1 in MT-4 cell culture.; format: functional, cell-based; settings: Homo sapiens
How it was run: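 MT-4 cells at about 200000-300000 cells/mL infected with HIV-1 (IIIB) and incubated with serial compound dilutions for 5 days at 37 °C. Viable cells were counted by trypan blue exclusion.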

[5] = target: Human immunodeficiency virus type 1 reverse transcriptase (Human immunodeficiency virus 1, UniProt Q72547); assay: Inhibitory activity against wild-type HIV-1 reverse transcriptase
[6] = target: Human immunodeficiency virus type 1 reverse transcriptase (Human immunodeficiency virus 1, UniProt Q72547, E138K); assay: Inhibitory activity against E138K mutant reverse transcriptase
[7] = target: Human immunodeficiency virus type 1 reverse transcriptase (Human immunodeficiency virus 1, UniProt Q72547, R172A); assay: Inhibitory activity against R172A mutant reverse transcriptase

Structure (SMILES)	EC50 [1] [nM]	EC50 [2] [nM]	EC50 [3] [nM]	EC50 [4] [nM]	IC50 [5] [nM]	IC50 [6] [nM]	IC50 [7] [nM]
Cc1cn([C@@H]2O[C@H](CO[Si](C)(C)C(C)(C)C)[C@@]3(OS(=O)(=O)C=C3N)[C@H]2O[Si](C)(C)C(C)(C)C)c(=O)[nH]c1=S	> 10000	170	> 2000	170	–	–	–
CC1=CN([C@@H]2O[C@H](CO[Si](C)(C)C(C)(C)C)[C@@]3(OS(=O)(=O)C=C3N)[C@H]2O[Si](C)(C)C(C)(C)C)C(=O)NC1	> 10000	100	> 2000	200	–	–	–
Cc1cn([C@@H]2O[C@H](CO[Si](C)(C)C(C)(C)C)C3(OS(=O)(=O)C=C3N)[C@H]2O[Si](C)(C)C(C)(C)C)c(=O)[nH]c1=O (stereo partly drawn)	> 20000	–	> 20000	–	6100	> 848000	627
Cc1cn([C@@H]2O[C@H](CO[Si](C)(C)C(C)(C)C)[C@@]3(OS(=O)(=O)C=C3N)[C@H]2O[Si](C)(C)C(C)(C)C)c(=O)n(C)c1=O	> 200000	60	> 200000	50	–	–	–
CC1=CNC(=O)N([C@@H]2O[C@H](CO[Si](C)(C)C(C)(C)C)[C@@]3(OS(=O)(=O)C=C3N)[C@H]2O[Si](C)(C)C(C)(C)C)C1	> 10000	120	> 10000	230	–	–	–
Cc1cn([C@@H]2O[C@H](CO[Si](C)(C)C(C)(C)C)[C@@]3(OS(=O)(=O)C=C3N)[C@H]2O[Si](C)(C)C(C)(C)C)c(=O)n(CCCO)c1=O	> 2000	10	> 2000	30	–	–	–
CC(C)=CCOc1cc(NC(=S)c2ccoc2C)ccc1Cl [UC 781]	–	–	–	–	23.8	226	20.8
